Assays:
esophagogastric cancer = settings: one esophagogastric cancer patient, daily dose of 5 mg; cited from earlier work
[1] = Safety and tolerability, adverse events; format: in vivo, Japanese patients
In short: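 Open-label 3+3 dose escalation with daily oral dosing up to 10 mg/day in 28-day cycles. Adverse events monitored throughout and graded by NCI CTCAE v3.0, recorded until 28 days after stopping. DLT: grade ≥3 haematologic or non-haematologic event, or grade ≥3 lab abnormality, within the first 4 weeks and suspected drug-related. Antiemetic and anti-hyperlipidaemia therapy allowed.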

[2] = 2.5 mg/day (n = 3), G1/2, all courses
[3] = 2.5 mg/day (n = 3), G3/4, all courses
[4] = 5 mg/day (n = 3), G1/2, all courses
[5] = 5 mg/day (n = 3), G3/4, all courses
[6] = 10 mg/day (n = 3), G1/2, all courses
[7] = 10 mg/day (n = 3), G3/4, all courses
[8] = Total, all doses and grades, all courses
[9] = one patient with esophageal carcinoma, 10 mg/day, day 58

CO[C@H]1C[C@@H]2CC[C@@H](C)[C@@](O)(O2)C(=O)C(=O)N2CCCC[C@H]2C(=O)O[C@H]([C@H](C)C[C@@H]2CC[C@@H](OCCO)[C@H](OC)C2)CC(=O)[C@H](C)/C=C(\C)[C@@H](O)[C@@H](OC)C(=O)[C@H](C)C[C@H](C)/C=C/C=C/C=C/1C [RAD001, everolimus]
5: Number of patients with adverse event: Thrombocytopenia [1, 8]
1: Number of patients with adverse event: Anorexia [1, 2] | Number of patients with adverse event: Hypertension [1, 2] | Number of patients with adverse event: Leukopenia [1, 2] | Number of patients with adverse event: Nausea [1, 2] | Number of patients with adverse event: Neutropenia [1, 2] | Number of patients with adverse event: Stomatitis [1, 2] | Number of patients with adverse event: Weight decreased [1, 2] | Number of patients with adverse event: Fatigue [1, 4] | Number of patients with adverse event: Glucose tolerance impaired [1, 4] | Number of patients with adverse event: Pneumonitis [1, 4] | Number of patients with adverse event: Rash [1, 4] | Number of patients with adverse event: Anemia [1, 6] | Number of patients with adverse event: Anorexia [1, 6] | Number of patients with adverse event: Nausea [1, 6] | Number of patients with adverse event: Weight decreased [1, 6] | Number of patients with adverse event: Fatigue [1, 7] | Number of patients with adverse event: Hemorrhage [1, 7] | Number of patients with adverse event: Hyperglycemia [1, 7] | Number of patients with adverse event: Stomatitis [1, 7] | Number of patients with adverse event: Anemia [1, 8] | Number of patients with adverse event: Glucose tolerance impaired [1, 8] | Number of patients with adverse event: Hemorrhage [1, 8] | Number of patients with adverse event: Hyperglycemia [1, 8] | Number of patients with adverse event: Hypertension [1, 8] | Number of patients with adverse event: Neutropenia [1, 8] | Number of patients with adverse event: Pneumonitis [1, 8]
56%: Thrombocytopenia, all grades, patients ([1]; overall, nine patients)
2: Number of patients with adverse event: Elevated ALT or AST [1, 2] | Number of patients with adverse event: Anorexia [1, 4] | Number of patients with adverse event: Diarrhea [1, 4] | Number of patients with adverse event: Leukopenia [1, 4] | Number of patients with adverse event: Thrombocytopenia [1, 4] | Number of patients with adverse event: Mucosal inflammation [1, 6] | Number of patients with adverse event: Diarrhea [1, 8] | Number of patients with adverse event: Elevated ALT or AST [1, 8] | Number of patients with adverse event: Fatigue [1, 8] | Number of patients with adverse event: Mucosal inflammation [1, 8] | Number of patients with adverse event: Nausea [1, 8] | Number of patients with adverse event: Stomatitis [1, 8] | Number of patients with adverse event: Weight decreased [1, 8]
not observed: Hyperlipidemia ([1]; all cohorts) | Dose-limiting toxicities (DLTs) ([1]; first cycle of treatment (28 days), 2.5, 5.0 or 10.0 mg/day)
4: Number of patients with adverse event: Anorexia [1, 8] | Number of patients with adverse event: Rash [1, 8]
0: Number of patients with adverse event: Anemia [1, 2] | Number of patients with adverse event: Diarrhea [1, 2] | Number of patients with adverse event: Fatigue [1, 2] | Number of patients with adverse event: Glucose tolerance impaired [1, 2] | Number of patients with adverse event: Hemorrhage [1, 2] | Number of patients with adverse event: Hyperglycemia [1, 2] | Number of patients with adverse event: Mucosal inflammation [1, 2] | Number of patients with adverse event: Pneumonitis [1, 2] | Number of patients with adverse event: Rash [1, 2] | Number of patients with adverse event: Thrombocytopenia [1, 2] | Number of patients with adverse event: Anemia [1, 3] | Number of patients with adverse event: Anorexia [1, 3] | Number of patients with adverse event: Diarrhea [1, 3] | Number of patients with adverse event: Elevated ALT or AST [1, 3] | Number of patients with adverse event: Fatigue [1, 3] | Number of patients with adverse event: Glucose tolerance impaired [1, 3] | Number of patients with adverse event: Hemorrhage [1, 3] | Number of patients with adverse event: Hyperglycemia [1, 3] | Number of patients with adverse event: Hypertension [1, 3] | Number of patients with adverse event: Leukopenia [1, 3] | Number of patients with adverse event: Mucosal inflammation [1, 3] | Number of patients with adverse event: Nausea [1, 3] | Number of patients with adverse event: Neutropenia [1, 3] | Number of patients with adverse event: Pneumonitis [1, 3] | Number of patients with adverse event: Rash [1, 3] | Number of patients with adverse event: Stomatitis [1, 3] | Number of patients with adverse event: Thrombocytopenia [1, 3] | Number of patients with adverse event: Weight decreased [1, 3] | Number of patients with adverse event: Anemia [1, 4] | Number of patients with adverse event: Elevated ALT or AST [1, 4] | Number of patients with adverse event: Hemorrhage [1, 4] | Number of patients with adverse event: Hyperglycemia [1, 4] | Number of patients with adverse event: Hypertension [1, 4] | Number of patients with adverse event: Mucosal inflammation [1, 4] | Number of patients with adverse event: Nausea [1, 4] | Number of patients with adverse event: Neutropenia [1, 4] | Number of patients with adverse event: Stomatitis [1, 4] | Number of patients with adverse event: Weight decreased [1, 4] | Number of patients with adverse event: Anemia [1, 5] | Number of patients with adverse event: Anorexia [1, 5] | Number of patients with adverse event: Diarrhea [1, 5] | Number of patients with adverse event: Elevated ALT or AST [1, 5] | Number of patients with adverse event: Fatigue [1, 5] | Number of patients with adverse event: Glucose tolerance impaired [1, 5] | Number of patients with adverse event: Hemorrhage [1, 5] | Number of patients with adverse event: Hyperglycemia [1, 5] | Number of patients with adverse event: Hypertension [1, 5] | Number of patients with adverse event: Leukopenia [1, 5] | Number of patients with adverse event: Mucosal inflammation [1, 5] | Number of patients with adverse event: Nausea [1, 5] | Number of patients with adverse event: Neutropenia [1, 5] | Number of patients with adverse event: Pneumonitis [1, 5] | Number of patients with adverse event: Rash [1, 5] | Number of patients with adverse event: Stomatitis [1, 5] | Number of patients with adverse event: Thrombocytopenia [1, 5] | Number of patients with adverse event: Weight decreased [1, 5] | Number of patients with adverse event: Diarrhea [1, 6] | Number of patients with adverse event: Elevated ALT or AST [1, 6] | Number of patients with adverse event: Fatigue [1, 6] | Number of patients with adverse event: Glucose tolerance impaired [1, 6] | Number of patients with adverse event: Hemorrhage [1, 6] | Number of patients with adverse event: Hyperglycemia [1, 6] | Number of patients with adverse event: Hypertension [1, 6] | Number of patients with adverse event: Leukopenia [1, 6] | Number of patients with adverse event: Neutropenia [1, 6] | Number of patients with adverse event: Pneumonitis [1, 6] | Number of patients with adverse event: Stomatitis [1, 6] | Number of patients with adverse event: Anemia [1, 7] | Number of patients with adverse event: Anorexia [1, 7] | Number of patients with adverse event: Diarrhea [1, 7] | Number of patients with adverse event: Elevated ALT or AST [1, 7] | Number of patients with adverse event: Glucose tolerance impaired [1, 7] | Number of patients with adverse event: Hypertension [1, 7] | Number of patients with adverse event: Leukopenia [1, 7] | Number of patients with adverse event: Mucosal inflammation [1, 7] | Number of patients with adverse event: Nausea [1, 7] | Number of patients with adverse event: Neutropenia [1, 7] | Number of patients with adverse event: Pneumonitis [1, 7] | Number of patients with adverse event: Rash [1, 7] | Number of patients with adverse event: Thrombocytopenia [1, 7] | Number of patients with adverse event: Weight decreased [1, 7]
44%: Anorexia, all grades, patients ([1]; overall, nine patients) | Rash, all grades, patients ([1]; overall, nine patients)
grade 2: Pneumonitis, grade ([1]; one patient with colon cancer, 5 mg/day, after 142 days of therapy)
partial response: Tumor response (esophagogastric cancer)
33%: Leukopenia, all grades, patients ([1]; overall, nine patients)
3: Number of patients with adverse event: Rash [1, 6] | Number of patients with adverse event: Thrombocytopenia [1, 6] | Number of patients with adverse event: Leukopenia [1, 8]
10 mg/day: Dosage recommended for further development ([1]; Japanese patients with advanced solid malignancies)
Grade 3: Hyperglycemia, grade ([1]; one patient with colorectal cancer, 10 mg/day, day 98) | Fatigue, grade [1, 9] | Stomatitis, grade [1, 9]

Source: PMC2800315 (Japanese Journal of Clinical Oncology, 2009)
